Test results reported in ChEMBL document CHEMBL4024777, “Discovery of LY3104607: A Potent and Selective G Protein-Coupled Receptor 40 (GPR40) Agonist with Optimized Pharmacokinetic Properties to Support Once Daily Oral Treatment in Patients with Type 2 Diabetes Mellitus” (J Med Chem, 2018).
Calls of active or inactive are those of the source. The calls are words filed in the database; no cut-off is given here.

Columns and labels:
[1] = Metabolic stability in human microsomes assessed as compound metabolized after 30 mins; format: ADME, Microsome; details: read-out: Drug metabolism
How it was run: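 Compound incubated 30 min with liver microsomes from mouse, rat, dog or human. Percent of compound metabolized recorded, as mean (SEM, n).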

[2] = AUC (0 to 24 hrs) in Beagle dog at 3 mg/kg, po; format: ADME, organism-based, Canis lupus familiaris; set-up: time < 24 hr, dose 3 mg/kg, route oral; details: in vivo
[3] = Tmax in Sprague-Dawley rat at 1 mg/kg, po; format: ADME, organism-based; details: in vivo
How it was run: (§1)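 Fasted rats given oral doses of 1 mg/kg. […] Bioavailability is calculated against the 1 mg/kg IV group.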

[4] = Intrinsic clearance in human hepatocytes; format: ADME, cell-based, Hepatocyte
[5] = Tmax in Beagle dog at 30 mg/kg, po; format: ADME, organism-based, Canis lupus familiaris; details: in vivo
How it was run: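 Dogs dosed orally at 30, 100 or 300 mg/kg, N = 2 per dose.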

Rattus norvegicus [6] = test: Toxicity in Zucker fa/fa rat assessed as change in body weight at 1 to 10 mg/kg, po; format: organism-based; details: in vivo
How it was run: (§2)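 Male Zucker fa/fa rats, 10 weeks old, given daily oral doses of 1, 3 or 10 mg/kg for 21 days. Body weight and food consumption tracked, with a reference agonist as positive control.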

[7] = Oral bioavailability in Sprague-Dawley rat at 1 mg/kg; format: ADME, organism-based; details: in vivo; how it was run: as §1
[8] = Solubility of the compound in DMSO at pH 7.4 by aqueous precipitation assay; format: physicochemical
How it was run: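 DMSO stock diluted into aqueous buffer at pH 7.4 in a precipitation assay. Result reported as the last soluble concentration, upper limit 100 µM.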

Cytochrome P450 3A4 = Cytochrome P450 3A4 (Homo sapiens, UniProt P08684); test: Inhibition of human CYP3A4; format: ADME
[9] = biological target: Free fatty acid receptor 1 (Rattus norvegicus) (UniProt Q8K3T4); test: Agonist activity at GPR40 in Sprague-Dawley rat islets assessed as glucose-stimulated insulin secretion levels at 1 uM in presence of 11.2 mM glucose by ELISA (reference value: 6.24 ng/ml)
[10] = Cmax in Beagle dog at 30 mg/kg, po; format: ADME, organism-based, Canis lupus familiaris; set-up: dose 30 mg/kg, route oral; details: in vivo
[11] = Intrinsic clearance in human microsomes; format: ADME, Microsome
[12] = Cmax in Beagle dog at 300 mg/kg, po; format: ADME, organism-based, Canis lupus familiaris; set-up: dose 300 mg/kg, route oral; details: in vivo
[13] = Half life in Sprague-Dawley rat at 1 mg/kg, po; format: ADME, organism-based; details: in vivo
[14] = Cmax in Sprague-Dawley rat at 100 mg/kg, po; format: ADME, organism-based; set-up: dose 100 mg/kg, route oral; details: in vivo
[15] = biological target: Free fatty acid receptor 1 (Rattus norvegicus) (UniProt Q8K3T4); test: Agonist activity at rat PK-tagged GPR40 expressed in human U2OS cells assessed as EA-tagged beta-arrestin recruitment after 90 mins in presence of 1 % heat inactivated FBS by beta-galactosidase reporter gene assay relative to untreated control; format: cell-based
[16] = Dissociation constant, pKa of the compound; format: physicochemical
[17] = biological target: T1, Peroxisome proliferator-activated receptor gamma (Homo sapiens) (UniProt P37231); test: Displacement of [3H]-agonist from human PPARgamma expressed in baculovirus infecetd Sf9 cells system up to 30 uM after 10 hrs in presence of DR2 by scintillation proximity assay
T1 sequence (whole entry): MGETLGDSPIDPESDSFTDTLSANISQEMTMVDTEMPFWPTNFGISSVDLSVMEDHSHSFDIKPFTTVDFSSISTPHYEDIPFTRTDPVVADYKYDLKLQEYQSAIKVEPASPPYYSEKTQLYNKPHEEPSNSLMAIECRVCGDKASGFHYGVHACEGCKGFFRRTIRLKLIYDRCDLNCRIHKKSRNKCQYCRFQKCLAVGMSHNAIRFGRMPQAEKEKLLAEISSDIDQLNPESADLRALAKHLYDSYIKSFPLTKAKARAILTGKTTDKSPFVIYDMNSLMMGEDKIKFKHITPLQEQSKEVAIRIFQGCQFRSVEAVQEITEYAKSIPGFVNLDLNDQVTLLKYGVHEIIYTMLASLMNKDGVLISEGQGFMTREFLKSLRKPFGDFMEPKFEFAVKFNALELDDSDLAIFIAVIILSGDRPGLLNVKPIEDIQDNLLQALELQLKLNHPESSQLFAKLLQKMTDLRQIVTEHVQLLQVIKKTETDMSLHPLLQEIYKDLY
How it was run: (§3)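 PPAR alpha, delta and gamma binding and functional activity were each tested at concentrations up to 30 µM.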

[18] = biological target: T2, Peroxisome proliferator-activated receptor alpha (Homo sapiens) (UniProt Q07869); test: Agonist activity at GAL4-fused human PPARalpha expressed in African green monkey CV1 cells up to 30 uM after 24 hrs by luciferase reporter gene assay; format: cell-based; how it was run: as §3
T2 sequence (whole entry): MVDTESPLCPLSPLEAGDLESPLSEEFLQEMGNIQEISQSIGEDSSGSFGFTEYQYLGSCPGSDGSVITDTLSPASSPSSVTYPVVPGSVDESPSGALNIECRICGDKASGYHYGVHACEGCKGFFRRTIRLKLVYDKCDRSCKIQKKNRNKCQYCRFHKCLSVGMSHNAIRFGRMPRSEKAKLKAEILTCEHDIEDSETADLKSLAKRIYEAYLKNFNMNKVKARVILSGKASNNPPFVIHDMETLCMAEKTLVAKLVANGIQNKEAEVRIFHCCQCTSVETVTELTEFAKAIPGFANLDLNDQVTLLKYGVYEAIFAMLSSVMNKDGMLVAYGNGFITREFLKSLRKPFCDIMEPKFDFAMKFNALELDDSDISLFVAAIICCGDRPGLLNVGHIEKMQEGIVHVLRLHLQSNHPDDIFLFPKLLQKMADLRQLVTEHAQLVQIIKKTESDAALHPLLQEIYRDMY

[19] = AUC (0 to 24 hrs) in Sprague-Dawley rat at 1 mg/kg, po; format: ADME, organism-based; set-up: time < 24 hr, dose 1 mg/kg, route oral; details: in vivo
[20] = Drug metabolism in rat hepatocytes assessed as metabolite-A formation; format: ADME, cell-based, Hepatocyte
[21] = biological target: Free fatty acid receptor 1 (Homo sapiens, UniProt O14842); test: Agonist activity at human GPR40 receptor expressed in HEK293 cells assessed as increase in intracellular calcium flux after 2.5 hrs measured over 3 mins by calcium 4 dye-based FLIPR assay; format: functional, cell-based
How it was run: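 Calcium flux was read by FLIPR in cells carrying recombinant human GPR40. Percent stimulation is relative to the response to 100 µM linoleic acid. EC50 is reported with SEM and n.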

[22] = biological target: Free fatty acid receptor 1 (Rattus norvegicus, UniProt Q8K3T4); test: Agonist activity at rat PK-tagged GPR40 expressed in human U2OS cells assessed as EA-tagged beta-arrestin recruitment after 90 mins in presence of 1 % heat inactivated FBS by beta-galactosidase reporter gene assay; format: cell-based
How it was run: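 β-Arrestin recruitment used rat GPR40 in the presence of 1% FBS. EC50 and % maximal stimulation are reported with SEM and n.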

[23] = biological target: Free fatty acid receptor 1 (Rattus norvegicus) (UniProt Q8K3T4); test: Agonist activity at GPR40 in Sprague-Dawley rat islets assessed as potentiation of glucose-stimulated insulin secretion at 1 to 10 uM in presence of […] glucose by ELISA
[24] = Cmax in Beagle dog at 3 mg/kg, po; format: ADME, organism-based, Canis lupus familiaris; set-up: dose 3 mg/kg, route oral; details: in vivo
Rattus norvegicus [25] = test: Toxicity in Zucker fa/fa rat assessed as alteration in food consumption at 1 to 10 mg/kg, po; format: organism-based; details: in vivo; how it was run: as §2
[26] = biological target: Free fatty acid receptor 1 (Rattus norvegicus) (UniProt Q8K3T4); test: Agonist activity at GPR40 in Sprague-Dawley rat islets assessed as glucose-stimulated insulin secretion levels at 3 uM in presence of 11.2 mM glucose by ELISA (reference value: 6.24 ng/ml)

Sequence of Free fatty acid receptor 1 (Rattus norvegicus) (Q8K3T4 whole entry): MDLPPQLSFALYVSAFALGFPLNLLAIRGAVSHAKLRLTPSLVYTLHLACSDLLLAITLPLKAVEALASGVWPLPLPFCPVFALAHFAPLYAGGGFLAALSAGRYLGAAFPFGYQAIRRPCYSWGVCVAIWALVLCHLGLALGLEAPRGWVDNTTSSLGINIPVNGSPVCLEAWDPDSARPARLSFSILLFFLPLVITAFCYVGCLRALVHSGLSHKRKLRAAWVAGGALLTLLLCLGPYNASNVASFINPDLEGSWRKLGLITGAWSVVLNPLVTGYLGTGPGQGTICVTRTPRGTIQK
Sequence of Free fatty acid receptor 1 (Homo sapiens, UniProt O14842) (O14842 whole entry): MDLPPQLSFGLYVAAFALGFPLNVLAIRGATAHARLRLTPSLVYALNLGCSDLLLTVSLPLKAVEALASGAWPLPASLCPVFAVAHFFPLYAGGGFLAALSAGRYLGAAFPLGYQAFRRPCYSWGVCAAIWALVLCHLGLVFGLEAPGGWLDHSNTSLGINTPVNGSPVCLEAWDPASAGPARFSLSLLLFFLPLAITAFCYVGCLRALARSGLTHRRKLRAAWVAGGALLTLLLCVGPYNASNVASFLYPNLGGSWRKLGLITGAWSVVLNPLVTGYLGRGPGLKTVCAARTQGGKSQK
Sequence of Free fatty acid receptor 1 (Rattus norvegicus, UniProt Q8K3T4) (Q8K3T4 whole entry): as the sequence (Q8K3T4 whole entry) above
Sequence of Cytochrome P450 3A4 (P08684 whole entry): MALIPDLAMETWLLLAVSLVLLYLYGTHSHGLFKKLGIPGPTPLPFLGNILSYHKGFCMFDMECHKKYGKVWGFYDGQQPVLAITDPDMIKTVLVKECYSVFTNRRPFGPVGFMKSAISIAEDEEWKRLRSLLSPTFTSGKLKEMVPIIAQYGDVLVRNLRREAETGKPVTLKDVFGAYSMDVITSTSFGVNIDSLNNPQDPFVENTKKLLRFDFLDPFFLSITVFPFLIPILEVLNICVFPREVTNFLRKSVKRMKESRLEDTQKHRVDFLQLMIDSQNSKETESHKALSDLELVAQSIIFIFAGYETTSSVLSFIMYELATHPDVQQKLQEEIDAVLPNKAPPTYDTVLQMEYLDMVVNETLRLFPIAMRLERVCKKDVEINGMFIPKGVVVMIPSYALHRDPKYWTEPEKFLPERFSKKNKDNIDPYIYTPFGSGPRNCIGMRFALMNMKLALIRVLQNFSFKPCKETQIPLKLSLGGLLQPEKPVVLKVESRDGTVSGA

For CC#C[C@@H](CC(=O)O)c1ccc(OCc2ccc3nc(-c4c(C)cccc4C)nn3c2)cc1, the metabolised at 0.5 h [1] was 5%, the AUC(0-t) at 24 h [2] was 52800 ng·h/mL and the Tmax [3] was 0.25 h. For the same molecule, the K [4] was 0.099 h⁻¹, the Tmax [5] was 2 h and the Activity (Rattus norvegicus [6]) was “Non-Toxic”. For the same molecule, the bioavailability [7] was 93%, the solubility kinetic [8] was greater than 100 µM and the IC50 (Cytochrome P450 3A4) was greater than 60000 nM. For the same molecule, the Activity [9] was 17.1 ng/mL, the Cmax [10] was 126 µg/mL and the K [11] was less than 0.0009 h⁻¹. The Cmax [12] was 277 µg/mL, the half-life [13] was 4.68 h and the Cmax [14] was 208 µg/mL. For the same molecule, the %max [15] was 130%, the pKa [16] was 4.3 and the Activity [17] was “inactive”. For the same molecule, the Activity [18] was “inactive”, the AUC(0-t) at 24 h [19] was 11700 ng·h/mL and the Drug metabolism [20] was “Metabolite_Detected”. For the same molecule, the EC50 [21] was 11 nM, the EC50 [22] was 14 nM and the Activity [23] was “inactive”. The Cmax [24] was 9.9 µg/mL, the Activity (Rattus norvegicus [25]) was “Non-Toxic” and the Activity [26] was 20.2 ng/mL.
